From ChEMBL document CHEMBL1123481, “Structure-activity relationships of (arylalkyl)imidazole anticonvulsants: comparison of the (fluorenylalkyl)imidazoles with nafimidone and denzimol” (J Med Chem, 1986)
Activity calls are given as the source filed them. The rule behind the calls is not given here.

Assays:
Mus musculus [1] = experiment: Effective dose in mice by pentylenetetrazole assay (administered subcutaneously); format: functional; conditions: sc
How it was run: (§1)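 Test compound was given orally to mice. At its previously determined time of peak effect, pentylenetetrazole (110 mg/kg in water, 10 mL/kg) was injected sc into the neck skin fold. Mice were watched for 15 min for presence or absence of a clonic seizure. Where protection was bell-shaped, the value is the dose giving maximum protection.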

Mus musculus [2] = experiment: Effective dose in mice by horizontal screen assay (administered orally); No effect at highest dose of 400 mg/kg; format: functional, organism-based; parameters: dose 400 mg/kg
How it was run: (§2)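 Fasted, pre-trained male CF1 mice (20–25 g) were dosed orally across a range of doses, given as a suspension in 5% acacia/water. Each mouse was placed on a 13 cm square wire screen, and the screen was rotated 180°. The score was return to the top within 1 min. Time of peak effect was scanned at 0.5–4 h. Each compound was then retested at that time with at least 4 doses and 12 mice per dose.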

Mus musculus [3] = species on record: Mus musculus; experiment: Compound was tested for time to peak anticonvulsant effect (TPE); format: functional
How it was run: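 Time to peak effect after oral dosing in 5% acacia/water was estimated by testing mice at 0.5, 1, 2, 3 and 4 h posttreatment in the MES and horizontal screen tests.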

Mus musculus [4] = experiment: Effective dose in mice by maximal electroshock assay, administered orally; format: functional; conditions: po
How it was run: (§3)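 Mice were dosed orally across a range of doses, given in 5% acacia/water. Time of peak effect was found by shocking at 0.5, 1, 2, 3 and 4 h. Corneal electroshock was 40 mA, 0.1 s, ac. Each compound was retested at peak time with at least four doses and 12 mice per dose. The ED50 for prevention of tonic-extensor convulsion was calculated by Litchfield–Wilcoxon; 95% confidence limits are given.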

Mus musculus [5] = experiment: Compound was tested for effective dose in mice by maximal electroshock assay (administered orally); No effect at highest dose of 300 mg/kg; format: functional, organism-based; parameters: dose 300 mg/kg; how it was run: as §3
Mus musculus [6] = experiment: Effective dose in mice by horizontal screen assay (administered orally); format: functional; conditions: po; how it was run: as §2
Mus musculus [7] = experiment: Effective dose in mice by pentylenetetrazole assay (administered subcutaneously); No effect at highest dose of 400 mg/kg; format: functional, organism-based; parameters: dose 400 mg/kg; how it was run: as §1
Mus musculus [8] = species on record: Mus musculus; experiment: Potentiation of hexobarbital-induced sleeping time in mice; format: functional
How it was run: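 Groups of 10 fasted mice received compound orally at 10 mg/kg in 5% acacia/water (10 mL/kg). At the compound's time of peak effect they were given hexobarbital 100 mg/kg ip, solubilized with stoichiometric NaOH. Sleeping time, measured as loss of righting reflex, was recorded to the nearest minute. Values are mean ± SEM.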

Mus musculus [9] = experiment: Compound was tested for effective dose in mice by maximal electroshock assay (administered orally); No effect at highest dose of 800 mg/kg; format: functional, organism-based; parameters: dose 800 mg/kg; how it was run: as §3
Mus musculus [10] = experiment: Compound was tested for effective dose in mice by horizontal screen assay (administered orally); No effect at highest dose of 800 mg/kg; format: functional, organism-based; parameters: dose 800 mg/kg; how it was run: as §2
Mus musculus [11] = experiment: Compound was tested for effective dose in mice by pentylenetetrazole assay (administered subcutaneously); No effect at highest dose of 800 mg/kg; format: functional, organism-based; parameters: dose 800 mg/kg; how it was run: as §1
[12] = molecular target: T1, GABA-A receptor; anion channel (Rattus norvegicus) (UniProt O09028+P15431+P18506+P18508+P19969+P20236+P23574+P23576+P28471+P28473+P30191+P62813+P63079+P63138+Q91ZM7+Q9ES14); experiment: In vitro displacement of [3H]flunitrazepam binding from rat cortical membranes at 50 uM; format: cell membranes; conditions: Membrane
How it was run: (§4)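 Rat cortical membranes (180 μg protein) were incubated with 2 nM [3H]flunitrazepam in 50 mM Tris-HCl pH 7.4 for 40 min at 4 °C, with test compound at 5×10^-5 M, in triplicate. Samples were filtered and washed three times with ice-cold buffer. Nonspecific binding was defined with 3 μM diazepam. Results are given as % of control, mean ± SEM.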

[13] = molecular target: T1, GABA-A receptor; anion channel (Rattus norvegicus); experiment: In vivo displacement of [3H]flunitrazepam binding to rat cortical membranes after 20 mg/kg ip dose; format: organism-based; parameters: dose 20 mg/kg; conditions: Membrane, at 20 mg/kg
How it was run: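 Male Sprague-Dawley rats (100 g; five per group) received saline or compound at 20 mg/kg ip. After 30 min, [3H]flunitrazepam (100 μCi/kg) was given iv via the tail vein. Rats were killed 20 min later. Cortex was homogenized in 50 mM Tris-HCl pH 7.4, and the particulate fraction was filtered and rinsed. Results are given as % of saline control, mean ± SEM.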

[14] = molecular target: T1, GABA-A receptor; anion channel (Rattus norvegicus); experiment: In vitro displacement of [3H]flunitrazepam binding to cortical membranes at 5e-5M concentration; how it was run: as §4
Mus musculus [15] = experiment: Compound was tested for effective dose in mice by pentylenetetrazole assay (administered subcutaneously); No effect at highest dose of 200 mg/kg; format: functional, organism-based; parameters: dose 200 mg/kg; how it was run: as §1
Mus musculus [16] = experiment: Compound was tested for effective dose in mice by horizontal screen assay (administered orally); No effect at highest dose of 200 mg/kg; format: functional, organism-based; parameters: dose 200 mg/kg; how it was run: as §2
Mus musculus [17] = experiment: Compound was tested for effective dose in mice by maximal electroshock assay (administered per orally); format: functional; conditions: po; how it was run: as §3
Mus musculus [18] = experiment: Compound was tested for effective dose in mice by pentylenetetrazole assay (administered subcutaneously); Ca 400; format: functional; conditions: sc; how it was run: as §1
Mus musculus [19] = experiment: Compound was tested for effective dose in mice by horizontal screen assay (administered orally); No effect at highest dose of 300 mg/kg; format: functional, organism-based; parameters: dose 300 mg/kg; how it was run: as §2
[20] = molecular target: Gamma-aminobutyric acid receptor subunit gamma-1 (Rattus norvegicus) (UniProt P23574); experiment: In vitro displacement of [3H]flunitrazepam binding to rat cortical membranes at 50 uM (No effect); format: cell membranes; conditions: Membrane; how it was run: as §4
Chain of Gamma-aminobutyric acid receptor subunit gamma-1 (Rattus norvegicus) (P23574 whole entry): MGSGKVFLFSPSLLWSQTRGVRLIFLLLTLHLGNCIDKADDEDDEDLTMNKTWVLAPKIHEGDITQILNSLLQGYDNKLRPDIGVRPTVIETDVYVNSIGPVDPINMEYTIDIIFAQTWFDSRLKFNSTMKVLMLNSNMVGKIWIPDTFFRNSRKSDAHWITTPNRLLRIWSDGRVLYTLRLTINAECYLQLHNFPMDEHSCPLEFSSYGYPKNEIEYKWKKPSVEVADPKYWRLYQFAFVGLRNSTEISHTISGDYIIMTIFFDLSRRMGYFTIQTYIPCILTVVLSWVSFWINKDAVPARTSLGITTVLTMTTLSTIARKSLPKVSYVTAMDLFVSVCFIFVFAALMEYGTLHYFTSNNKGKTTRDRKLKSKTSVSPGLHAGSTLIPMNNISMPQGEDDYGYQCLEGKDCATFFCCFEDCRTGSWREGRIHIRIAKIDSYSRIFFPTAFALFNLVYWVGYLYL

Mus musculus [21] = experiment: Compound was tested for effective dose in mice by horizontal screen assay (administered orally; No effect at highest dose of 200 mg/kg
Mus musculus [22] = experiment: Compound was tested for effective dose in mice by pentylenetetrazole assay (administered subcutaneously);No effect at highest dose of 200 mg/kg; format: functional, organism-based; parameters: dose 200 mg/kg; how it was run: as §1

## CCc1ccc2c(c1)Cc1cc(C(=O)Cn3ccnc3)ccc1-2.Cl
Mus musculus [1]
  ED50: > 400 mg/kg
Mus musculus [2]
  ED50: No effect
Mus musculus [3]
  TPE: 1 h
Mus musculus [4]
  ED50: 240 mg/kg

## c1ccc2cc(CCc3ncc[nH]3)ccc2c1
Mus musculus [5]
  ED50: No effect
Mus musculus [3]
  TPE: 1 h

## OC(CCn1ccnc1)c1ccc2c(c1)Cc1ccccc1-2 (stereo unspecified)
Mus musculus [6]
  ED50: > 400 mg/kg
Mus musculus [3]
  TPE: 1 h
Mus musculus [7]
  ED50: No effect
Mus musculus [8]
  ST: 75 min

## O=C(Cn1cnc(-c2ccccc2)c1)c1ccc2c(c1)Cc1ccccc1-2
Mus musculus [9]
  ED50: No effect
Mus musculus [10]
  ED50: No effect
Mus musculus [3]
  TPE: 2 h
Mus musculus [11]
  ED50: No effect

## COc1ccc2c(c1)Cc1cc(C(=O)Cn3ccnc3)ccc1-2
Mus musculus [2]
  ED50: No effect
Mus musculus [3]
  TPE: 2 h
Mus musculus [4]
  ED50: 360 mg/kg
Mus musculus [8]
  ST: 56.9 min
Mus musculus [11]
  ED50: No effect

## c1ccc2c(c1)Cc1cc(C3(CCn4ccnc4)OCCO3)ccc1-2
Mus musculus [1]
  ED50: > 400 mg/kg
Mus musculus [2]
  ED50: No effect
Mus musculus [3]
  TPE: 1 h

## Cc1nccn1CC(=O)c1ccc2c(c1)Cc1ccccc1-2
Mus musculus [6]
  ED50: > 400 mg/kg
Mus musculus [3]
  TPE: 1 h

## c1ccc2c(c1)Cc1cc(C3(Cn4ccnc4)SCCS3)ccc1-2
Mus musculus [6]
  ED50: > 400 mg/kg
Mus musculus [1]
  ED50: > 400 mg/kg
Mus musculus [3]
  TPE: 2 h

## O=C(Cn1ccnc1)c1ccc2c(ccc3ccccc32)c1
Mus musculus [6]
  ED50: > 400 mg/kg
Mus musculus [1]
  ED50: > 400 mg/kg
[12]
  Binding: 28%
Mus musculus [3]
  TPE: 1 h
Mus musculus [4]
  ED50: 150 mg/kg
[13]
  Control: 128%
[14]
  Control: 128%

## O=C(Cn1ccnc1)c1cccc2c1Cc1ccccc1-2
Mus musculus [6]
  ED50: > 100 mg/kg
Mus musculus [1]
  ED50: > 200 mg/kg
Mus musculus [3]
  TPE: 2 h
Mus musculus [4]
  ED50: 19 mg/kg

## O=C(CCCn1ccnc1)c1ccc2c(c1)Cc1ccccc1-2
Mus musculus [15]
  ED50: No effect
Mus musculus [16]
  ED50: No effect
Mus musculus [3]
  TPE: 0.5 h
Mus musculus [4]
  ED50: 27 mg/kg

## O=C(Cn1ccnc1)c1csc2ccccc12
Mus musculus [1]
  ED50: > 400 mg/kg
Mus musculus [2]
  ED50: No effect
Mus musculus [3]
  TPE: 1 h
Mus musculus [4]
  ED50: 59 mg/kg

## Cc1ccc2c(c1)Cc1cc(C(=O)Cn3ccnc3)ccc1-2
Mus musculus [2]
  ED50: No effect
Mus musculus [3]
  TPE: 2 h
Mus musculus [7]
  ED50: No effect

## CC(O)(Cn1ccnc1)c1ccc2c(c1)Cc1ccccc1-2 (stereo unspecified)
Mus musculus [17]
  ED50: 10 mg/kg
Mus musculus [2]
  ED50: No effect
Mus musculus [3]
  TPE: 2 h
Mus musculus [4]
  ED50: 10 mg/kg
Mus musculus [7]
  ED50: No effect
Mus musculus [8]
  ST: 146.9 min

## CC(C)c1ccc2c(c1)Cc1cc(C(=O)Cn3ccnc3)ccc1-2
Mus musculus [2]
  ED50: No effect
Mus musculus [3]
  TPE: 2 h
Mus musculus [4]
  ED50: 190 mg/kg
Mus musculus [7]
  ED50: No effect

## O=C(Cn1ccnc1)c1cc2ccccc2s1
Mus musculus [6]
  ED50: > 400 mg/kg
Mus musculus [1]
  ED50: > 400 mg/kg
Mus musculus [3]
  TPE: 1 h
Mus musculus [4]
  ED50: 86 mg/kg

## OC(Cn1ccnc1)c1ccc2c(c1)Cc1ccccc1-2 (stereo unspecified)
Mus musculus [16]
  ED50: No effect
Mus musculus [3]
  TPE: 1 h
Mus musculus [18]
  ED50: 400 mg/kg
Mus musculus [8]
  ST: 118.3 min

## O=C(Cn1ccnc1)c1cc2ccccc2o1
Mus musculus [19]
  ED50: inactive
Mus musculus [1]
  ED50: > 400 mg/kg
Mus musculus [3]
  TPE: 1.5 h
Mus musculus [4]
  ED50: 30 mg/kg
[13]
  Control: 142%
[20]
  Binding: inactive
[14]
  Control: 99.1%

## CC1c2ccccc2-c2ccc(C(=O)Cn3ccnc3)cc21 (stereo unspecified)
Mus musculus [21]
  ED50: No effect
Mus musculus [22]
  ED50: No effect
Mus musculus [3]
  TPE: 2 h
Mus musculus [8]
  ST: 69.7 min

## O=C(Cn1ccnc1)c1cccc2c1-c1ccccc1C2
Mus musculus [6]
  ED50: > 400 mg/kg
Mus musculus [1]
  ED50: 400 mg/kg
Mus musculus [3]
  TPE: 1 h
